Test results reported in ChEMBL document CHEMBL3232844, “Synthesis and structure activity relationships of schweinfurthin indoles” (2014).

Assays:
Type in all cases: functional
SNB-19 = assay: Cytotoxicity against human SNB19 cells; conditions: for CC50: read-out: pLC50 (the source's name) (converted); for TGI: read-out: pTGI (converted)
Method in brief: (§1)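 Tested in a 60-cell-line human tumor panel screen; the read-out is growth inhibition, reported as GI50 for each cell line.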

SK-MEL-28 = assay: Cytotoxicity against human SK-MEL-28 cells; conditions: for CC50: read-out: pLC50 (the source's name) (converted); for TGI: read-out: pTGI (converted); method in brief: as §1
HOP-92 = assay: Cytotoxicity against human HOP92 cells; conditions: for CC50: read-out: pLC50 (the source's name) (converted); for TGI: read-out: pTGI (converted); method in brief: as §1
Malme-3M = assay: Cytotoxicity against human MALME-3M cells; conditions: for CC50: read-out: pLC50 (the source's name) (converted); for TGI: read-out: pTGI (converted); method in brief: as §1
HOP-62 = assay: Cytotoxicity against human HOP62 cells; conditions: for CC50: read-out: pLC50 (the source's name) (converted); for TGI: read-out: pTGI (converted); method in brief: as §1
SW-620 = assay: Cytotoxicity against human SW620 cells; conditions: for CC50: read-out: pLC50 (the source's name) (converted); for TGI: read-out: pTGI (converted)
Method in brief: (§2)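 Cell line run as part of the 60-cell-line screening panel; growth inhibition was reported as a GI50 for each line.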

SF-268 = assay: Cytotoxicity against human SF268 cells; conditions: for CC50: read-out: pLC50 (the source's name) (converted); for TGI: read-out: pTGI (converted); method in brief: as §1
DU-145 = assay: Cytotoxicity against human DU145 cells; conditions: for TGI: read-out: pTGI (converted); method in brief: as §1
KM12 = assay: Cytotoxicity against human KM12 cells; conditions: for CC50: read-out: pLC50 (the source's name) (converted); for TGI: read-out: pTGI (converted); method in brief: as §1
HCC 2998 = assay: Cytotoxicity against human HCC2998 cells; conditions: for CC50: read-out: pLC50 (the source's name) (converted); for TGI: read-out: pTGI (converted); method in brief: as §1
TK-10 = assay: Cytotoxicity against human TK10 cells; conditions: for TGI: read-out: pTGI (converted); method in brief: as §2
[1] = Cytotoxicity against human OVCAR5 cells; conditions: for GI50: OVCAR-5; for CC50: OVCAR-5, read-out: pLC50 (the source's name) (converted); for TGI: OVCAR-5, read-out: pTGI (converted); method in brief: as §1
SR = assay: Cytotoxicity against human SR cells; conditions: for CC50: read-out: pLC50 (the source's name) (converted); for TGI: read-out: pTGI (converted); method in brief: as §2
RPMI-8226 = assay: Cytotoxicity against human RPMI8226 cells; conditions: for CC50: read-out: pLC50 (the source's name) (converted); for TGI: read-out: pTGI (converted); method in brief: as §1
[2] = Cytotoxicity against human OVCAR8 cells; conditions: for GI50: OVCAR-8; for CC50: OVCAR-8, read-out: pLC50 (the source's name) (converted); for TGI: OVCAR-8, read-out: pTGI (converted); method in brief: as §1
NCI-H522 = assay: Cytotoxicity against human NCI-H522 cells; conditions: for CC50: read-out: pLC50 (the source's name) (converted); for TGI: read-out: pTGI (converted); method in brief: as §1
[3] = Cytotoxicity against human Hs578T cells; conditions: Hs-578T; for TGI: read-out: pTGI (converted); method in brief: as §1

## COc1cc(/C=C/c2cc(OC)c3c(C/C=C(\C)CCC=C(C)C)c[nH]c3c2)cc2c1O[C@]1(C)CC[C@@H](O)C(C)(C)[C@H]1C2
SNB-19
  GI50: 1.7 µM
  CC50: 58.9 µM
  TGI: 13.5 µM
SK-MEL-28
  GI50: 1.05 µM
  CC50: 8.32 µM
  TGI: 2.95 µM
HOP-92
  GI50: 0.302 µM
  CC50: > 100 µM
  TGI: 16.6 µM
Malme-3M
  GI50: 1.82 µM
  CC50: 77.6 µM
  TGI: 19.5 µM
HOP-62
  GI50: 1.07 µM
  CC50: 22.4 µM
  TGI: 4.79 µM
SW-620
  GI50: 1.17 µM
  CC50: 5.89 µM
  TGI: 2.63 µM
SF-268
  GI50: 1.41 µM
  CC50: 52.5 µM
  TGI: 15.8 µM
DU-145
  GI50: 3.8 µM
  LC50 (50% lethal concentration): 45.7 µM
  TGI: 19.1 µM
KM12
  GI50: 0.562 µM
  CC50: 5.13 µM
  TGI: 1.95 µM
HCC 2998
  GI50: 11.5 µM
  CC50: 57.5 µM
  TGI: 25.7 µM
TK-10
  GI50: 4.27 µM
  LC50: > 100 µM
  TGI: 46.8 µM
[1]
  GI50: 1.02 µM
  CC50: 49 µM
  TGI: 14.5 µM
SR
  GI50: 0.245 µM
  CC50: > 100 µM
  TGI: 1.48 µM
RPMI-8226
  GI50: 0.126 µM
  CC50: > 100 µM
  TGI: 0.617 µM
[2]
  GI50: 12.6 µM
  CC50: > 100 µM
  TGI: 36.3 µM
NCI-H522
  GI50: 1.55 µM
  CC50: 8.51 µM
  TGI: 3.63 µM
[3]
  GI50: 0.219 µM
  LC50: > 100 µM
  TGI: 1.66 µM

## COc1cc(/C=C/c2cc(O)c3ccn(C)c3c2)cc2c1O[C@]1(C)CC[C@@H](O)C(C)(C)[C@H]1C2
SNB-19
  GI50: 1.45 µM
  CC50: > 100 µM
  TGI: > 100 µM
SK-MEL-28
  GI50: 0.832 µM
  CC50: > 100 µM
  TGI: 16.2 µM
HOP-92
  GI50: 0.525 µM
  CC50: > 100 µM
  TGI: 5.62 µM
Malme-3M
  GI50: 0.309 µM
  CC50: > 100 µM
  TGI: 49 µM
HOP-62
  GI50: 0.407 µM
  CC50: > 100 µM
  TGI: 5.01 µM
SW-620
  GI50: 1.02 µM
  CC50: > 100 µM
  TGI: 3.24 µM
SF-268
  GI50: 2.04 µM
  CC50: > 100 µM
  TGI: 66.1 µM
DU-145
  GI50: 3.8 µM
  LC50 (50% lethal concentration): > 100 µM
  TGI: 91.2 µM
KM12
  GI50: 1.26 µM
  CC50: 34.7 µM
  TGI: 7.08 µM
HCC 2998
  GI50: 4.57 µM
  CC50: > 100 µM
  TGI: 29.5 µM
TK-10
  GI50: 3.72 µM
  LC50: > 100 µM
  TGI: 64.6 µM
[1]
  GI50: 12.3 µM
  CC50: > 100 µM
  TGI: 77.6 µM
SR
  GI50: 0.468 µM
  CC50: > 100 µM
  TGI: > 100 µM
RPMI-8226
  GI50: 0.0708 µM
  CC50: > 100 µM
  TGI: 1.62 µM
[2]
  GI50: 11.2 µM
  CC50: > 100 µM
  TGI: 77.6 µM
NCI-H522
  GI50: 1.45 µM
  CC50: > 100 µM
  TGI: 4.37 µM
[3]
  GI50: 0.141 µM
  LC50: > 100 µM
  TGI: 20.4 µM

## COc1cc(/C=C/c2cc(O)c3c(c2)C[C@@H]2C(C)(C)[C@H](O)CC[C@@]2(C)O3)cc2[nH]cc(CC=C(C)C)c12
SNB-19
  GI50: 0.575 µM
  CC50: 64.6 µM
  TGI: 35.5 µM
SK-MEL-28
  GI50: 0.676 µM
  CC50: 46.8 µM
  TGI: 10.7 µM
HOP-92
  GI50: 1.15 µM
  CC50: 81.3 µM
  TGI: 22.9 µM
Malme-3M
  GI50: 5.37 µM
  CC50: > 100 µM
  TGI: 31.6 µM
HOP-62
  GI50: 0.0501 µM
  CC50: 40.7 µM
  TGI: 1.7 µM
SW-620
  GI50: 0.302 µM
  CC50: 21.4 µM
  TGI: 4.27 µM
SF-268
  GI50: 0.851 µM
  CC50: 69.2 µM
  TGI: 38.9 µM
DU-145
  GI50: 5.25 µM
  LC50 (50% lethal concentration): 64.6 µM
  TGI: 39.8 µM
KM12
  GI50: 2.95 µM
  CC50: 33.1 µM
  TGI: 10.2 µM
HCC 2998
  GI50: 6.03 µM
  CC50: 67.6 µM
  TGI: 37.2 µM
TK-10
  GI50: 8.32 µM
  LC50: 69.2 µM
  TGI: 40.7 µM
[1]
  GI50: 5.37 µM
  CC50: 60.3 µM
  TGI: 30.2 µM
SR
  GI50: 0.155 µM
  CC50: > 100 µM
  TGI: 32.4 µM
RPMI-8226
  GI50: 0.0112 µM
  CC50: > 100 µM
  TGI: 0.417 µM
[2]
  GI50: 11.5 µM
  CC50: 79.4 µM
  TGI: 47.9 µM
NCI-H522
  GI50: 1.66 µM
  CC50: 20.9 µM
  TGI: 7.24 µM
[3]
  GI50: 0.01 µM
  LC50: > 100 µM
  TGI: 0.977 µM
